In one data set the target is T1, Cathepsin G (Homo sapiens, UniProt P08311).
T1 sequence (P08311 whole entry): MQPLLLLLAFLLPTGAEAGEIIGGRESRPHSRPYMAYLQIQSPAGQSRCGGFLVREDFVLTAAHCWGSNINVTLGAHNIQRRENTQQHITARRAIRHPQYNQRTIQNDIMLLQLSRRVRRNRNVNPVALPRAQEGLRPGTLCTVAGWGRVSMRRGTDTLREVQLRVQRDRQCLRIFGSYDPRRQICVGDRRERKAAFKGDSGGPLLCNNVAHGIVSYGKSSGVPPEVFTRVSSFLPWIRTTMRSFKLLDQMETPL
Kind of data set: Concentration required to inhibit enzymatic cleavage of the chromogenic substrate (MeO-Suc-Ala-Ala-Pro-Met-pNA) for cathepsin G in vitro.

For another data set, the target named is Prothrombin (Homo sapiens, UniProt P00734). The data set is described as follows: Concentration required to inhibit enzymatic cleavage of the chromogenic substrate (H-D-Phe-Pip-Arg-pNA) thrombin in vitro.
The target in the next data set is Serine protease 1 (Homo sapiens, UniProt P07477). Kind of data set: Concentration required to inhibit enzymatic cleavage of the chromogenic substrate (Boc-Phe-Ser-Arg-AMC) for trypsin in vitro.
Chain of Serine protease 1 (P07477 whole entry): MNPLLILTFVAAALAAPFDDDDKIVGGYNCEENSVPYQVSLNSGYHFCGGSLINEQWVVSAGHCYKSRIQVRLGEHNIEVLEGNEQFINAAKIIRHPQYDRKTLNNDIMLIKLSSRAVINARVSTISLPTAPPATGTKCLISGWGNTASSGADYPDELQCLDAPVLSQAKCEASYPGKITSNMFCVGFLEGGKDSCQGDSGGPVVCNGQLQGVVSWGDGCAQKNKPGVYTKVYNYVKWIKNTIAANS
Another data set addresses Plasma kallikrein (Homo sapiens, UniProt P03952). Kind of data set: Concentration required to inhibit enzymatic cleavage of the chromogenic substrate (H-D-Pro-Phe-Arg-pNA) for plasma kallikrein in vitro.
For the next data set, the target named is Plasminogen (Rattus norvegicus, UniProt Q01177). Kind of data set: Concentration required to inhibit enzymatic cleavage of the chromogenic substrate (H-D-Val-Leu-Lys-pNA) for plasmin in vitro.
Chain of Plasminogen (Q01177 97-581 limits assumed): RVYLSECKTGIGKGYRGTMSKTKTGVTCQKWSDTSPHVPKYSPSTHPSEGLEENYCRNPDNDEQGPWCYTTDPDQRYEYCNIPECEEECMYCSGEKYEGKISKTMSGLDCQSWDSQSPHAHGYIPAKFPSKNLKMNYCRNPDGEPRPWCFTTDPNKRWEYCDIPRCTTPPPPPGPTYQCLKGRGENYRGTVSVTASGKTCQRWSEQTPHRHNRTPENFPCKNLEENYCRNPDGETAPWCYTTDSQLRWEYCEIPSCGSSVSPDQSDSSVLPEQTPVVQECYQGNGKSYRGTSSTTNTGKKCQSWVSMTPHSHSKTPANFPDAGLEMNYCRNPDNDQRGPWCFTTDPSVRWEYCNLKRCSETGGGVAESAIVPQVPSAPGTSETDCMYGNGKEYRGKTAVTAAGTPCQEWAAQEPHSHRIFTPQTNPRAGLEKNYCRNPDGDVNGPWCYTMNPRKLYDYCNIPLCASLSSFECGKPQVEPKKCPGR
Chain of Plasminogen (Q01177 582-812 limits assumed): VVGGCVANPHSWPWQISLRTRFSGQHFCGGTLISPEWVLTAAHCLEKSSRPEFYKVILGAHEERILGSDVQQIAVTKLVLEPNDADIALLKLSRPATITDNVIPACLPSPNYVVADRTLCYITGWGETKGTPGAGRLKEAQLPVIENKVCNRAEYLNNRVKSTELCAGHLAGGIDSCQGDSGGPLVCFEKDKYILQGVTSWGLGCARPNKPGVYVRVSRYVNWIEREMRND
The target of the next data set is Kallikrein-1 (Homo sapiens, UniProt P06870). Kind of data set: Concentration required to inhibit enzymatic cleavage of the chromogenic substrate (H-D-Val-Leu-Arg-pNA) for pancreatic kallikrein in vitro.
Chain of Kallikrein-1 (P06870 whole entry): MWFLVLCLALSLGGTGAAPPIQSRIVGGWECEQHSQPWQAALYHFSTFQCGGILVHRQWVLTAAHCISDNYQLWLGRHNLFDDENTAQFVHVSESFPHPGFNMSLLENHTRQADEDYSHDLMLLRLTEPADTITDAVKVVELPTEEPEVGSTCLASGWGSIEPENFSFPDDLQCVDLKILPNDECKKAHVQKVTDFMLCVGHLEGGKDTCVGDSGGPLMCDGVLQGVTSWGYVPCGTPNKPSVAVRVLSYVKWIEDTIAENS
The target in a further data set is Chymotrypsinogen A (Bos taurus, UniProt P00766). The data set is described as follows: Concentration required to inhibit enzymatic cleavage of the chromogenic substrate (Suc-Ala-Ala-Pro-Phe-pNA) for chymotrypsin in vitro.
For another data set, the target named is T2, Neutrophil elastase (Homo sapiens, UniProt P08246).
T2 sequence (P08246 whole entry): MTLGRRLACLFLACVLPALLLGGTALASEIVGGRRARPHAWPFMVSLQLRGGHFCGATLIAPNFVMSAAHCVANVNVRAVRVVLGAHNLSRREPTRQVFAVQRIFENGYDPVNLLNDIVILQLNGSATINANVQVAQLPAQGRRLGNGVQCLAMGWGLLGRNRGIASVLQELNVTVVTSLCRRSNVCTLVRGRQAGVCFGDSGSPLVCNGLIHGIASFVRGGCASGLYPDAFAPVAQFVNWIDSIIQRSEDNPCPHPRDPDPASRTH
Kind of data set: Concentration required to inhibit enzymatic cleavage of the chromogenic substrate (MeO-Suc-Ala-Ala-Pro-Val-pNA) for sputum elastase in vitro.

The nature of data set [1]: Concentration required to inhibit enzymatic cleavage of the chromogenic substrate (Suc-Ala-Ala-Ala-AMC) for pancreatic elastase in vitro. Further details: species or system Homo sapiens.
Data set [2] is described as follows: Half-life in rat plasma. It counts as ADME, organism-based. The method in brief:
(§1)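 Compound in MeOH (1 mg/mL stock) incubated with rat or dog plasma, liver homogenate or small intestine homogenate at 37 °C for 120 min; aliquots taken at regular intervals into acetonitrile with 1% methanesulfonic acid at 5 °C, centrifuged 10 000 rpm 1 min, analyzed by HPLC to give hydrolysis half-life (min) and products.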

The nature of data set [3]: Half-life in rat small intestine homogenate. Format: ADME, organism-based. In short, it runs like this: as §1
Data set [4] in a line: Half-life in dog plasma. Format: ADME, organism-based, Canis lupus familiaris. The method in brief:
as §1

A short description of data set [5]: Half-life in dog liver homogenate. Format: ADME, organism-based, Canis lupus familiaris. The method in brief:
as §1

Data set [6] is described as follows: Half-life in dog small intestine homogenate. It counts as ADME, organism-based, Canis lupus familiaris. In short, it runs like this: as §1
A short description of data set [7]: Half-life in rat liver homogenate. It counts as ADME, organism-based. The method in brief: as §1
Data set [8] in a line: Area under the plasma concentration was determined in fasted Beagle dogs after peroral administration of 20 mg/kg. It counts as ADME, organism-based, Canis lupus familiaris. Conditions: dog, po. Further details: dose 20 mg/kg, route oral. In short, it runs like this:
(§2)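 Fasted beagle dogs dosed orally; plasma (0.2 mL) deproteinized with acetonitrile containing 1% methanesulfonic acid at 5 °C, centrifuged 10 min at 3000 rpm at 5 °C, analyzed by HPLC with n-propyl or iso-amyl 4-hydroxybenzoate as internal standard.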

The nature of data set [9]: Area under the plasma concentration was determined in fasted Beagle dogs after peroral administration of 100 mg/kg. Format: ADME, organism-based, Canis lupus familiaris. Details: dose 100 mg/kg, route oral. Conditions: dog, po. In short, it runs like this:
as §2

The values below come from ChEMBL document CHEMBL1128424, “New orally active serine protease inhibitors” (J Med Chem, 1995).

Structures are written as SMILES.

Chain of Plasma kallikrein (P03952 whole entry, looked up): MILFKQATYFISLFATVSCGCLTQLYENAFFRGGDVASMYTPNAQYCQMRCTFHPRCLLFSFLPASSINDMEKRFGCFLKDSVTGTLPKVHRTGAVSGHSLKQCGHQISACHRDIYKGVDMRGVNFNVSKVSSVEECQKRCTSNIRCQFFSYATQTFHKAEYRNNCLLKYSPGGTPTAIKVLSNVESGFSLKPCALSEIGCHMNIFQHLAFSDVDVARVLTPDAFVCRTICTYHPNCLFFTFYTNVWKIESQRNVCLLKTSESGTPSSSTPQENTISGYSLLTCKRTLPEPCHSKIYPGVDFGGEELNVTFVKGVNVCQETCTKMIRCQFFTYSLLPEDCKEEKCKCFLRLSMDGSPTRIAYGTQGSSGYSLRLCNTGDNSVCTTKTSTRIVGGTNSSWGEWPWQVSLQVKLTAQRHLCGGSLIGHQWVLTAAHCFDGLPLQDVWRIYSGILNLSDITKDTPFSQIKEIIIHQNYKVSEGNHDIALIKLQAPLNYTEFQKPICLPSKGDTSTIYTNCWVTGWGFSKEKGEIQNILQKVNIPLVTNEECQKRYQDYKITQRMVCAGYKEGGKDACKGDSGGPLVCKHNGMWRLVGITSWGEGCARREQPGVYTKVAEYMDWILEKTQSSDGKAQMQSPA

For `N=C(N)Nc1ccc(C(=O)Oc2ccc(CC(=O)O)cc2)cc1`, the IC50 at Cathepsin G was over 100 µM; against Prothrombin, 108 µM; on Serine protease 1, 0.055 µM; against Plasma kallikrein it was 2.32 µM; against Plasminogen, 12.5 µM; against Kallikrein-1 it was over 100 µM. Also, the concentration for half-maximal inhibition (IC50) (against Chymotrypsinogen A; against Neutrophil elastase; in data set [1]) was over 100 µM in each case.
Turning to `C=CCN(CC(=O)OCC)C(=O)/C(C)=C/c1ccc(C(=O)Oc2ccc(C(=N)N)cc2)cc1.CS(=O)(=O)O`, the IC50 on Cathepsin G was over 100 µM; against Prothrombin, 3.66 µM; at Serine protease 1, 0.0112 µM; against Plasma kallikrein it was 0.19 µM; at Plasminogen, 0.873 µM; against Kallikrein-1 it was 15.7 µM. The IC50 (against Chymotrypsinogen A; on Neutrophil elastase; in data set [1]) was over 100 µM throughout. Also, the half-life in data set [2] was under 1 min; in [3] it was 11 min; in data set [4] it was 25 min; in data set [5], under 1 min; in data set [6], over 60 min; in data set [7], under 1 min.
With `C=CCN(CC(=O)O)C(=O)/C(C)=C/c1ccc(C(=O)Oc2ccc(C(=N)N)cc2)cc1.CS(=O)(=O)O`, the IC50 on Cathepsin G is over 100 µM; against Prothrombin, 35 µM; at Serine protease 1 it was 0.00413 µM; against Plasma kallikrein, 0.0965 µM; against Plasminogen, 1.83 µM; against Kallikrein-1, over 100 µM. Also, the IC50 (against Chymotrypsinogen A; against Neutrophil elastase; in data set [1]) was over 100 µM throughout. The half-life in data set [2] was over 60 min; in [3], over 60 min; in data set [4], 15 min; in data set [5], over 60 min; in [6] it was over 60 min; in data set [7] it was over 60 min. The AUC in [8] is 5230 ng·h/mL; in data set [9], 27000 ng·h/mL.
`CN(C)C(=O)COC(=O)Cc1ccc(OC(=O)c2ccc(NC(=N)N)cc2)cc1.CS(=O)(=O)O` [CAMOSTAT MESILATE]: the IC50 at Cathepsin G was over 100 µM; against Serine protease 1, 0.0506 µM; at Plasma kallikrein it was 1.48 µM; against Plasminogen, 2.62 µM; against Kallikrein-1 it was 34.1 µM; at Chymotrypsinogen A, over 100 µM. Further, the IC50 (on Neutrophil elastase; in data set [1]) was over 100 µM in each case. The AUC in data set [8] stood at 1820 ng·h/mL.

The IC50 is the midpoint of a concentration-inhibition curve. By half-life is commonly meant how long it takes for the measured level to halve. A high value points to slow loss. Broadly, the AUC is concentration integrated over time. A high value points to more exposure.
